How the values were obtained:
[1] = test system: SH-SY5Y human neuroblastoma cells stably expressing GLuc-SERCaMP; assay: GLuc-SERCaMP assay; assay type: cell-based; details: 4 h, read-out: EC50, GLuc-SERCaMP secretion in response to thapsigargin
[2] = CD-1 mice; value for 686 in brain
Sprague-Dawley rats = details: for Bederson’s neurological score: rat, intracerebroventricular 15 min prior to 60 min MCAo, vs vehicle
[3] = test system: C57Bl/6J male mice on high fat diet; assay: Metabolic testing in Diet Induced Obese; details: DIO mice, 12 mg/kg i.p. daily; for fasting insulin / insulin resistance index (HOMA-IR): vs vehicle
[4] = test system: INS-1 832/13 pTetR TO shWfs1 cells; assay: Wolfram caspase 3/7 assay; assay type: cell-based, rat; details: compounds and doxycycline for 48 h
[5] = test system: UPRE-NLuc reporter in SH-SY5Y cells; assay: UPRE luciferase reporter assay; assay type: cell-based, human; details: compound pre-treatment, then 100 nM thapsigargin
[6] = test system: BiP, ERdj4, and ASNS mRNA in SH-SY5Y cells; assay: ER stress response transcriptional analysis; assay type: cell-based, human; details: 30 μM compounds 16 h prior to 4 h 100 nM thapsigargin
Summary of the method: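 SH-SY5Y cells were plated at 2.5×10^5 cells/500 μl in 24-well plates. Test compound (30 μM) was given 16 h before a 4 h exposure to 100 nM thapsigargin. Total RNA was isolated with on-column DNA digestion, and 0.5 μg was reverse-transcribed with cDNA diluted 1:20. BiP reports the ATF6 arm. Data are 2^-ddCq (n=6) versus thapsigargin only, by one-way ANOVA with Dunnett's test.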

[7] = test system: SH-SY5Y cells transfected with GLuc-ERS constructs; assay: GLuc-ERS; assay type: cell-based, human; details: 20 μM
Summary of the method: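 SH-SY5Y cells are reverse-transfected with GLuc-ERS reporter constructs: 5 × 10^4 cells are plated onto the transfection complexes in antibiotic-free medium and grown 48 h. OGD is 16 h hypoxia plus 24 h normoxia, with the test compound added at the start of OGD. GLuc is assayed in medium and lysates with coelenterazine. The secretion index is extracellular/intracellular GLuc. n=9–15 wells.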

SH-SY5Y cells = assay: Endogenous SERCaMPs; assay type: cell-based, human; details: 20 μM
Summary of the method: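 SH-SY5Y cells were seeded at 5×10^4 cells/well in 96-well plates and given 16 h hypoxia plus 24 h normoxia with test compound (20 μM). At reperfusion, medium was fully exchanged to phenol red-free, serum-free esterase buffer (NaCl, KCl, MgCl2, CaCl2, glucose, 20 mM HEPES), collected 8 h later, and mixed 1:1 with 100 μM fluorescein […] substrate ([…]). Fluorescence (ex 465/em 528) was read after 1 h. n=24 wells; two-way ANOVA.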

[8] = test system: SH-SY5Y-GLuc-SERCaMP cells; assay: Oxygen-glucose deprivation; assay type: cell-based, human; details: 16 h hypoxia plus 24 h normoxia; for cell attachment and viability after OGD: drugs added at beginning of OGD
[9] = test system: BiP/GRP78 protein levels in SH-SY5Y-SERCaMP cells; assay: BiP immunoblot; assay type: cell-based, human; details: 30 μM compounds 16 h prior to 4 h 100 nM thapsigargin
[10] = test system: ER calcium store in SH-SY5Y cells; assay: GCaMPer ER calcium assay; assay type: cell-based, human; details: 16 hour pre-treatment; 50 nM thapsigargin, 30 min
[11] = test system: primary human skeletal muscle cells; assay: Human skeletal muscle exodosis assay; assay type: cell-based; details: 30-minute pre-treatment; 100 nM thapsigargin, 8 h
Summary of the method: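 Primary human myoblasts are grown in DMEM (4.5 g/L glucose) at 37°C and 5.5% CO2. They are plated at 7.3×10^3 cells/well on 3 mg/ml Matrigel-coated 96-well plates. Medium is sampled 4–8 h after thapsigargin. Secreted GLuc-SERCaMP is read as luminescence 8 h after 100 nM thapsigargin, after injecting 8 μM coelenterazine into 5 μl medium. n=11–12 wells per concentration.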

[12] = test system: SH-SY5Y-GLuc-SERCaMP cells; assay: SERCaMP assay, acute treatment paradigm; assay type: cell-based, human; details: 30 μM compound; 200 nM thapsigargin; measured 8 h after thapsigargin
[13] = test system: SH-SY5Y cells stably expressing a constitutively secreted GLuc (SH-SY5Y-GLuc); assay: SH-SY5Y-GLuc counterscreen; assay type: cell-based, human; details: 19 h treatment
Summary of the method: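 The counterscreen used SH-SY5Y cells expressing untagged, constitutively secreted Gaussia luciferase in 1536-well plates. Cells were exposed to test compound for 19 h, and GLuc was read from the medium. The ER-to-Golgi transport blocker brefeldin A (19 h) was titrated on each of eight plates as a control (n=2 per concentration).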

[14] = 16 h hypoxia plus 24 h normoxia

## C/C=C(/C)C(=O)O[C@H]1C(C)=C2[C@H]([C@@H]1OC(=O)CCCCCCC)[C@@](C)(OC(C)=O)C[C@H](OC(=O)CCC)[C@@]1(O)[C@H]2OC(=O)[C@@]1(C)O [Thapsigargin]
[1]
  EC50: 112 nM

## CC(C)C[C@H]1C(=O)N2CCC[C@H]2[C@]2(O)O[C@](NC(=O)[C@@H]3C=C4c5cccc6c5c(c(Br)n6C(=O)C5CC5)C[C@H]4N(C)C3)(C(C)C)C(=O)N12.Cl [analog 686, (6aR,9R)-5-bromo-4-(cyclopropanecarbonyl)-N-((2R,5S,10aS,10bS)-10b-hydroxy-5-isobutyl-2-isopropyl-3,6-dioxooctahydro-8H-oxazolo[3,2-a]pyrrolo[2,1-c]pyrazin-2-yl)-7-methyl-4,6,6a,7,8,9-hexahydroindolo[4,3-fg]quinoline-9-carboxamide, HCl]
[2]
  metabolic conversion to the parent bromocriptine molecule: < 1%
Sprague-Dawley rats; rat MCAO
  reduction of infarction volume compared with bromocriptine: more effective than bromocriptine
Sprague-Dawley rats
  Bederson’s neurological score: significant reduction

## CC(C)C[C@H]1C(=O)N2CCC[C@H]2[C@]2(O)O[C@](NC(=O)[C@@H]3C=C4c5cccc6c5c(c(Br)n6C(=O)NC5CC5)C[C@H]4N(C)C3)(C(C)C)C(=O)N12.Cl [analog 688, (6aR,9R)-5-bromo-N4-cyclopropyl-N9-((2R,5S,10aS,10bS)-10b-hydroxy-5-isobutyl-2-isopropyl-3,6-dioxooctahydro-8H-oxazolo[3,2-a]pyrrolo[2,1-c]pyrazin-2-yl)-7-methyl-6a,7,8,9-tetrahydroindolo[4,3-fg]quinoline-4,9(6H)-dicarboxamide, HCl]
[2]
  metabolic conversion to the parent bromocriptine molecule: no detectable conversion
Sprague-Dawley rats
  Bederson’s neurological score: significant reduction
[3]
  change in body weight following the first week of injections: did not show
  cumulative caloric intake and energy expenditure during the three weeks of treatment: did not show
  fasting glucose levels at 4 hours: reduced fasting glucose levels
  food intake at the end of the second and third week of injections: did not show
  fasting insulin: reduced
  insulin resistance index (HOMA-IR): reduced

## CC(C)C[C@H]1C(=O)N2CCC[C@H]2[C@]2(O)O[C@](NC(=O)[C@@H]3C=C4c5cccc6[nH]c(Br)c(c56)C[C@H]4N(C)C3)(C(C)C)C(=O)N12 [bromocriptine]
[4]
  caspase 3/7 activation associated with Wfs1 knockdown: reduced caspase 3/7 activation
[5]
  UPRE-NLuc activation: diminished UPRE-NLuc activation
[6]
  BiP mRNA levels: reduced expression of BiP
[7]; 30 min pre-treatment, 200nM thapsigargin 8 h
  thapsigargin-induced release of GLuc-ERS reporter proteins: broadly inhibited thapsigargin-induced release of the reporter proteins
[7]; [14]
  OGD-induced release of GLuc-ERS reporter proteins: broadly reduced the OGD-induced release of the reporter proteins
SH-SY5Y cells; 0.5 h before or 1 h following 200 nM thapsigargin
  thapsigargin-induced secretion of PDI, MANF, and carboxylesterases: reduced thapsigargin-induced secretion of all three proteins
SH-SY5Y cells; [14]
  OGD-induced release of carboxylesterases: decreased
Sprague-Dawley rats
  Bederson’s neurological score: significant reduction
[8]
  GLuc-SERCaMP secretion after OGD: decreased GLuc-SERCaMP secretion
  cell attachment and viability after OGD: improved cell attachment and viability
[9]
  BiP/GRP78 protein levels: reduced thapsigargin-induced accumulation
[10]
  effect on ER calcium (GCaMPer fluorescence): stabilizing effect on ER calcium
[3]
  change in body weight following the first week of injections: significant decrease in body weight
  cumulative caloric intake and energy expenditure during the three weeks of treatment: significantly higher
  fasting glucose levels at 4 hours: reduced fasting glucose levels
  food intake at the end of the second and third week of injections: elevated
  glucose excursion AUC in glucose tolerance tests: reduced the glucose excursion AUC
  fasting insulin: reduced
  insulin resistance index (HOMA-IR): reduced
[11]
  GLuc-SERCaMP release in primary human skeletal muscle cells: partially attenuated GLuc-SERCaMP release
[12]
  SERCaMP release, compound added 30 min pre- to 2 hours post-thapsigargin: inhibited SERCaMP release
  SERCaMP release, compound added 4 hours post-thapsigargin: inactive

## C[C@@H]1C[C@@H]([C@H](O)CC2CC(=O)NC(=O)C2)C(=O)[C@@H](C)C1 [cycloheximide]
[13]
  activity in the SH-SY5Y-GLuc counterscreen: inhibitory activity

## O=C1CN(/N=C/c2ccc(-c3ccc([N+](=O)[O-])cc3)o2)C(O)=N1 [dantrolene]
[5]
  UPRE-NLuc activation: inactive
[8]
  GLuc-SERCaMP secretion after OGD: decreased GLuc-SERCaMP secretion
  cell attachment and viability after OGD: improved cell attachment and viability
[11]
  GLuc-SERCaMP release in primary human skeletal muscle cells: partially attenuated GLuc-SERCaMP release
[12]
  SERCaMP release, compound added 30 min pre- to 2 hours post-thapsigargin: inhibited SERCaMP release
  SERCaMP release, compound added 4 hours post-thapsigargin: inactive

## COc1ccc2c(c1)[C@]13CCCC[C@@H]1[C@H](C2)N(C)CC3 [dextromethorphan]
[5]
  UPRE-NLuc activation: diminished UPRE-NLuc activation
[10]
  effect on ER calcium (GCaMPer fluorescence): no effect
[11]
  GLuc-SERCaMP release in primary human skeletal muscle cells: partially attenuated GLuc-SERCaMP release
[12]
  SERCaMP release, compound added 30 min pre- to 2 hours post-thapsigargin: inhibited SERCaMP release
  SERCaMP release, compound added 4 hours post-thapsigargin: inactive

## COc1ccc([C@@H]2Sc3ccccc3N(CCN(C)C)C(=O)[C@@H]2OC(C)=O)cc1 [diltiazem]
[4]
  caspase 3/7 activation associated with Wfs1 knockdown: reduced caspase 3/7 activation
[5]
  UPRE-NLuc activation: inactive
[8]
  GLuc-SERCaMP secretion after OGD: decreased GLuc-SERCaMP secretion
  cell attachment and viability after OGD: improved cell attachment and viability
[10]
  effect on ER calcium (GCaMPer fluorescence): no effect
[11]
  GLuc-SERCaMP release in primary human skeletal muscle cells: partially attenuated GLuc-SERCaMP release
[12]
  SERCaMP release, compound added 30 min pre- to 2 hours post-thapsigargin: inhibited SERCaMP release
  SERCaMP release, compound added 4 hours post-thapsigargin: inactive

## COc1ccc(CCN(C)CCCC(C#N)(c2ccc(OC)c(OC)c2)C(C)C)cc1OC (stereo not drawn) [verapamil]
[4]
  caspase 3/7 activation associated with Wfs1 knockdown: reduced caspase 3/7 activation
[5]
  UPRE-NLuc activation: diminished UPRE-NLuc activation
[6]
  BiP mRNA levels: reduced expression of BiP
[11]
  GLuc-SERCaMP release in primary human skeletal muscle cells: partially attenuated GLuc-SERCaMP release
[12]
  SERCaMP release, compound added 30 min pre- to 2 hours post-thapsigargin: inhibited SERCaMP release
  SERCaMP release, compound added 4 hours post-thapsigargin: inactive

— publication PMC8545458 (Cell reports, 2021)
